Data as given in the array DNA melting data of Ke et al. (doi:10.1101/2024.01.08.574731).

Experiments:
[1] = melting temperature; fluorescence melt of hairpins on a sequencing array, two-state fit, raised by 9.35 °C to match UV melts; conditions: sodium 0.088 M
Method in brief: (§1)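 With Cy3 and quencher oligos annealed, library hairpins on a sequenced MiSeq flow cell were imaged for Cy3 fluorescence in 50 mM Na-HEPES pH 8.0, 25 mM NaCl, in 2.5 °C steps up to 60 °C. Melting temperature and folding enthalpy were derived from bootstrapped two-state fits of signals normalised to pre-quench Cy3 and to control constructs. Four replicates were combined by inverse variance, with fitted temperatures raised by 9.35 °C to match UV melts.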

[2] = folding enthalpy; higher = less favourable; fluorescence melt of hairpins on a sequencing array, two-state fit; conditions: sodium 0.088 M
Method in brief: as §1

Row | Sequence | Tm [1] | folding enthalpy [2]
1 | GATCTGCGCCAGATC ((((((...)))))) | 50.8 °C | -35.3 kcal/mol
2 | GCTAAACGAAAGTTCAGC (((.(((....))).))) | 41.4 °C | -28.7 kcal/mol
3 | GCACCGCGAAAGCTGCGC ((.(.((....)).).)) | 47.4 °C | -24.4 kcal/mol
4 | GATCTGAGGCAGATC ((((((...)))))) | 47.5 °C | -31.4 kcal/mol
5 | GCATTCGAAAGAAGCTGC ((((((....)))..))) | 40.8 °C | -23.5 kcal/mol
6 | GTTTGCGAAAGCATTAAC ((((((....)))..))) | 27.3 °C | -12.2 kcal/mol
7 | GATCTCTGTGGAGATC ((((((....)))))) | 57.2 °C | -37.1 kcal/mol
8 | GATCAACCTTTTGATC ((((((....)))))) | 41.8 °C | -29.7 kcal/mol
9 | GGCGAACGAAAGTTGGCC (((.(((....))).))) | 59 °C | -42.5 kcal/mol
10 | GATCCAATCTTGGATC ((((((....)))))) | 54.3 °C | -33 kcal/mol
11 | GATCGTATTTACGATC ((((((....)))))) | 57.6 °C | -42.5 kcal/mol
12 | GGAGAAGGAAACTTTTCC (((.(((....))).))) | 31.1 °C | -26.2 kcal/mol
13 | GGTATCGAAAGATTTACC ((((((....)))..))) | 28.5 °C | -27.8 kcal/mol
14 | GATCCGGCGTCGGATC ((((((....)))))) | 58.2 °C | -45.3 kcal/mol
15 | GCAAGGGGAAACCCTTGC (((((((....))))))) | 68.3 °C | -38.3 kcal/mol
16 | GATCTAATTATAGATC ((((((....)))))) | 37.9 °C | -29 kcal/mol
17 | GGACTCGAAAGAGCCTCC ((((((....)))..))) | 42.7 °C | -16.9 kcal/mol
18 | GACGGCGGAAACGCCATC ((.((((....)))).)) | 41.1 °C | -13.2 kcal/mol
19 | GCGCCCGGAAACAGGCGC (((((.(....).))))) | 66.7 °C | -31.7 kcal/mol
20 | GCAGCGCGAAAGCCCAGC ((.(.((....)).).)) | 28.1 °C | -10.9 kcal/mol
21 | GTGCCCCGAAAGGGTCAC (((.(((....))).))) | 57.7 °C | -34.6 kcal/mol
22 | CGGGGGCGGAAACGCCCG (((..(((....)))))) | 52.2 °C | -6.12 kcal/mol
23 | GCCATACCGAAAGGTGGC (((..(((....)))))) | 53.4 °C | -24.4 kcal/mol

Row | Sequence | Tm [1] | folding enthalpy [2]
24 | GCTTTGACGAAAGTCAGC (((..(((....)))))) | 33.2 °C | -12 kcal/mol
25 | GCTGTCGGAAACAACAGC (((((.(....).))))) | 46 °C | -26.9 kcal/mol
26 | GCATCACGAAAGTGTGC (((.(((....)))))) | 56 °C | -39.2 kcal/mol
27 | GCGATCGGAAACGATTGC ((.((((....)))).)) | 56.3 °C | -43.5 kcal/mol
28 | GTTTTCCCGAAAGGGAAC (((..(((....)))))) | 36.5 °C | -10.7 kcal/mol
29 | GTCACCGAAAGGTCGGAC ((((((....)))..))) | 34.3 °C | -16 kcal/mol
30 | GATCTGCTGTCAGATC ((((((....)))))) | 51.6 °C | -32.2 kcal/mol
31 | GGAATGAAAATTCC (((((....))))) | 44.3 °C | -22.3 kcal/mol
32 | GCGAGAGGTCGC ((((....)))) | 50.9 °C | -8.36 kcal/mol
33 | GACTGACGAAAGTCCGTC (((.(((....))).))) | 49.2 °C | -29.4 kcal/mol
34 | GCGCATGGAAACACGCAC (.((.((....)).)).) | 29 °C | -13.8 kcal/mol
35 | GTTACCGAAAGGTCAAC ((((((....))).))) | 32.8 °C | -13.4 kcal/mol
36 | GTTTTCGAAAGAATAAC ((((((....))).))) | 31.2 °C | -12.9 kcal/mol
37 | GATCGCTCATGCGATC ((((((....)))))) | 67.8 °C | -40.2 kcal/mol
38 | GCGCCGCGAAAGCCGGGC ((.(.((....)).).)) | 55.3 °C | -15.8 kcal/mol
39 | GTTGTGGGAAACTACAGC (.(((.(....).))).) | 32 °C | -16.8 kcal/mol
40 | CGACACCGGAAACGGTCG (((..(((....)))))) | 42 °C | -13.7 kcal/mol
41 | GCGATTGGAAACAACCGC (((.(((....))).))) | 48.4 °C | -32.7 kcal/mol
42 | GATAACCGAAAGGTGATC (((.(((....))).))) | 47.8 °C | -27.9 kcal/mol
43 | GATCCTAATAGGATC ((((((...)))))) | 51.9 °C | -27.7 kcal/mol
44 | GCAGTGGCGAAAGCCTGC (((..(((....)))))) | 58.3 °C | -19.3 kcal/mol
45 | GCTTGGCGAAAGCTCAGC (((..((....))..))) | 41.1 °C | -15.2 kcal/mol
46 | CCTCGGAAACGAGG (((((....))))) | 55.7 °C | -25.8 kcal/mol

Row | Sequence | Tm [1] | folding enthalpy [2]
47 | GATCGAGAATTCGATC ((((((....)))))) | 57.4 °C | -39.7 kcal/mol
48 | GCGCTCGGAAACGGGTGC ((.(.((....)).).)) | 51.6 °C | -53.1 kcal/mol
49 | GCAAAGCGAAAGCTCTGC (((.(((....))).))) | 47 °C | -31.1 kcal/mol
50 | GCCGTGCGAAAGCAATGC ((..(((....)))..)) | 39.2 °C | -11.2 kcal/mol
51 | GAGGGTGGAAACGCCTTC ((.((.(....).)).)) | 34.1 °C | -25.7 kcal/mol
52 | GTGAACGAAAGTTATCAC ((((((....)))..))) | 31 °C | -13.2 kcal/mol
53 | GACTAGGCGAAAGCCGTC (((..(((....)))))) | 50.4 °C | -8.71 kcal/mol
54 | GACCACGAAAGTGCGTC ((((((....))).))) | 53.7 °C | -22.8 kcal/mol
55 | GCGTCGGGAAACTGACGC (((((.(....).))))) | 65.3 °C | -49.8 kcal/mol
56 | GGCTACGAAAGTATGCC ((((((....))).))) | 54.6 °C | -37.8 kcal/mol
57 | GAAACCGGAAACGGTTCC (.(((((....))))).) | 41.4 °C | -13.4 kcal/mol
58 | GCGAGACATCGC ((((....)))) | 55.1 °C | -8 kcal/mol
59 | GTCGCGACGAAAGTCGAC (((..(((....)))))) | 38.2 °C | -8.29 kcal/mol
60 | GCATCCGAAAGGATGTGC ((((((....)))..))) | 60.5 °C | -18.9 kcal/mol
61 | GGAGGAGGAAACTCCTTC (.(((((....))))).) | 53.4 °C | -28.7 kcal/mol
62 | GCCGGGCGAAAGCCACGC ((..(((....)))..)) | 50 °C | -12.7 kcal/mol
63 | GCGAATGGAAACATTCAC (.(((((....))))).) | 38.1 °C | -18.6 kcal/mol
64 | GCATGCGAAAGCAACTGC ((((((....)))..))) | 40.2 °C | -14.2 kcal/mol
65 | GCAATGAAAATTGC (((((....))))) | 50.7 °C | -22.7 kcal/mol
66 | GTATTCGGAAACAAATAC (((((.(....).))))) | 22.5 °C | -10.3 kcal/mol
67 | GAAAGCCGAAAGGCATTC (((.(((....))).))) | 45.9 °C | -15.2 kcal/mol
68 | GGGGCCGGAAACAGCCCC (((((.(....).))))) | 57 °C | -41.3 kcal/mol
69 | GTGTCAGGAAACTGGTAC ((..(((....)))..)) | 31.8 °C | -17.6 kcal/mol
